High-throughput results (PubChem BioAssay)
PLCb3 inh = human PLC-beta3 inhibitors, primary screen, biochemical, fluorescence; 1-phosphatidylinositol 4,5-bisphosphate phosphodiesterase beta-3 (Homo sapiens), Q01970; inhibition, % at 12.2 µM; Purified PLC-beta3, fluorogenic substrate; 370,000 tested, 0.18% active; AID 720704, 2013; in the data active means inhibition above about 11%;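 further: 0% = median of compound wells on plate and 100% = full blocker control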
Tn7 DDE FP = inhibitors of Tn7 peptide binding to fibrin DD(E), primary screen, biochemical, fluorescence polarization, human fibrin, Tn7 probe; inhibition, % at 8.3 µM; 370,000 tested, 0.13% active; FP displacement of FITC-Tn7 peptide from fibrin DD(E); 0% = median of compound wells per plate; AID 720508, 2013;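 active means inhibition above the mean of compounds falling within the control limits plus 3 SD of them, cut at about 14% in these data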;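 further: 0% = plate median of compound wells and 100% = 10 µM Aha-Tn7 peptide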
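system = human fibrin DD(E) protein | quantity = DD(E) 2 µM final | medium = Tris/NaCl/CaCl2 buffer, pH 7.8 | also added = labelled Tn7 tracer, 0.1 µM | compound dosing = single point at 8.3 µM | timing = compound with protein 10 min, then 3 h after probe, room temperature | signal = FP measurement | benchmarks = Aha-Tn7 high control | repeats = one replicate per compound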
Tn6 DDE FP = inhibitors of Tn6 peptide binding to fibrin DD(E), primary screen, biochemical, fluorescence polarization, human fibrin, Tn6 probe; Fibrinogen beta chain (Homo sapiens), P02675; Fibrin DD(E) TRITC-Tn6 fluorescence polarization displacement; inhibition, % at 8.3 µM; 370,000 tested, 0.21% active;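 active means inhibition above a per-campaign cutoff: mean of compounds within control limits plus 3 SD, cut at about 15% in these data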;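 further: 0% = median of all compound wells on the plate and 100% = blocking peptide control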
PLCg1 inh = PLC-gamma1 enzyme inhibitors, primary screen, biochemical, fluorescence, purified enzyme; 1-phosphatidylinositol 4,5-bisphosphate phosphodiesterase gamma-1 (Homo sapiens), P19174; fluorogenic substrate; inhibition, % at 12.2 µM; 370,000 tested, 0.84% active
ADAM17 inh = ADAM17 inhibitors, primary screen, biochemical, QFRET. 370,000 tested, 0.83% active. AID 720648, 2013. inhibition, % at 6.95 µM. Disintegrin and metalloproteinase domain-containing protein 17 (Homo sapiens), P78536. recombinant ADAM17, EDANS/DABCYL FRET peptide cleavage;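 active means inhibition above the mean of compounds lying between control limits plus 3 SD, set per campaign, cut at about 8.5% in these data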;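 further: 0% = DMSO-only wells as the low control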
ADAM10 inh = human ADAM10 inhibitors, primary screen, biochemical, QFRET, HTS. inhibition, % at 7 µM. recombinant ADAM10, EDANS/DABCYL FRET peptide cleavage, 3 h. 370,000 tested, 0.62% active. Disintegrin and metalloproteinase domain-containing protein 10 (Homo sapiens), O14672;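 active means inhibition above a per-campaign cutoff equal to the mean of compounds falling between control-based bounds plus 3 SD, cut at about 20% in these data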;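 further: 0% = DMSO wells while the 100% control is not disclosed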
Target sequence (O14672 214-748 limits assumed): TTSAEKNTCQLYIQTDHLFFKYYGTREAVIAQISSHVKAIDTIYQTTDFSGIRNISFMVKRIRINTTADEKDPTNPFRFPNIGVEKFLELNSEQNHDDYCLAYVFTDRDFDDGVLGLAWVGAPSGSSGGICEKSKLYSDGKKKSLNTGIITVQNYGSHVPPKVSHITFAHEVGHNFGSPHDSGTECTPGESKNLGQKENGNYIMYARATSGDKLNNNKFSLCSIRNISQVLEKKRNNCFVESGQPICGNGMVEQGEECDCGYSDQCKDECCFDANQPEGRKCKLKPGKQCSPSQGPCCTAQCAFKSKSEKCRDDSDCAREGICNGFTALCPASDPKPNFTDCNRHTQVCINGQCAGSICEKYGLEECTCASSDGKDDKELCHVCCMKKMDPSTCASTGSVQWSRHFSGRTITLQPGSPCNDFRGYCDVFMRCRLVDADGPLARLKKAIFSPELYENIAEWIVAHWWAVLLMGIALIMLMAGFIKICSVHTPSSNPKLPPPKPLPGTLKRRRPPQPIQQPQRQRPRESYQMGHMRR
Tn6 DDE ctr = counter-screen hit for Tn6 peptide-fibrin DD(E) binding disruption; shares compounds with Tn6 DDE FP; TRITC-Tn6 fluorescence polarization displacement; 0% = median of compound wells, not DMSO; 680 tested, 2% active; inhibition, % at 8.3 µM;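 active means inhibition above the mean of test compounds lying between the control limits plus 3 SD of those, cut at about 14% in these data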;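 further: 0% = median of compound wells and 100% = wells with Aha-Tn7 blocking peptide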
DDE Tn6 confirm = inhibitors of Tn6 peptide binding to fibrin DD(E), confirmation, biochemical, fluorescence polarization, human fibrin, Tn6 probe; shares compounds with Tn6 DDE FP; FP displacement of TRITC-Tn6 peptide from DD(E); 0% = per-plate median of test wells; inhibition, % at 8.3 µM; 680 tested, 10% active; AID 720631, 2013;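 active means inhibition above the mean of compounds lying within the control limits plus 3 SD, cut at about 16% in these data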;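 further: 100% = high control wells holding a competing inhibitor peptide at 10 µM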
ADAM10 confirm = human ADAM10 inhibitors, confirmation, biochemical, QFRET, triplicate | shares compounds with ADAM10 inh | ADAM10 QFRET peptide cleavage, EDANS fluorescence | inhibition, % at 6.95 µM | 2,100 tested, 1% active | AID 743208, 2013;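 active means inhibition above about 20% chosen separately for each screening run, limit read from the data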;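 further: 0% = DMSO wells and 100% = marimastat wells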
ADAM17 counter = ADAM17 inhibitors, counter-screen for ADAM10 exosite inhibitor project, biochemical, QFRET, high throughput. shares compounds with ADAM10 inh. AID 743214, 2013. 2,100 tested, 0.5% active. inhibition, % at 6.95 µM. ADAM17 QFRET peptide cleavage, EDANS fluorescence;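 active means mean triplicate inhibition above the solvent-only control wells' mean plus 3 SD, cut at about 12% in these data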;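 further: 0% = DMSO wells and 100% = marimastat wells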
PLCgamma1 ctr = PLC-gamma1 enzyme inhibitors, counter-screen for PLC-beta3 inhibitor project, biochemical, fluorescence. shares compounds with PLCg1 inh. 3,300 tested, 3.1% active. purified PLC-gamma1, fluorogenic substrate. inhibition, % at 12.3 µM
PLCbeta3 conf = PLC-beta3 inhibitor confirmation, biochemical, fluorescence, purified enzyme; shares compounds with PLCg1 inh; fluorogenic substrate fluorescence; inhibition, % at 12.3 µM; 3,300 tested, 1% active; AID 743261, 2014; in the data active means inhibition above about 11%
Active calls of the source: *; . = no result given. An excerpt weighted towards active compounds, which were near 2.3% of everything screened. Unless noted, no stated cut-off is given here; in the data, active means inhibition above about 9.5%; inactive means the rest.

SMILES	PLCb3 inh	Tn7 DDE FP	Tn6 DDE FP	PLCg1 inh	ADAM17 inh	ADAM10 inh	ADAM10 confirm	ADAM17 counter	others
C#CCN(C[C@H]1[C@H](OC(=O)NCc2ccco2)[C@H](OC(=O)NCc2ccco2)C[C@H]2C(=O)N(c3ccccc3)C(=O)[C@@H]12)S(=O)(=O)c1ccc(C)cc1	2	8	6	2	8	21*	8	2
CCCCC(CC)C(=O)N1CCN(C(=O)c2ccco2)CC1 (centres undefined)	0	5	17*	-3	-5	-1	.	.	Tn6 DDE ctr=-9;DDE Tn6 confirm=-10
CC(C)(C)c1ccc(-c2nnc(SCC(=O)Nc3ccc(Oc4ccccc4)cc3)n2Cc2ccco2)cc1	2	-3	-2	-2	0	0	.	.
O=C1c2[nH]nc(-c3ccccc3O)c2C(c2cccc(Cl)c2)N1Cc1ccco1 (centres undefined)	-6	-4	-9	0	7	29*	4	1
S=c1[nH]nc(-c2n[nH]c3c2CCC3)n1N=Cc1cccs1	-1	-3	12	-1	-3	-6	.	.
COc1ccc(OC)c(NS(=O)(=O)c2ccc(NC(C)=O)cc2)c1	1	8	16*	-2	0	-2	.	.	Tn6 DDE ctr=10;DDE Tn6 confirm=6
CCOC(=O)N1CCN(C(=O)C[C@H]2C[C@@]3(C(=O)OC)C(=C[C@H](C4CCCC4)O[C@@H]3C)N(CCC3=CCCCC3)C2=O)CC1	2	2	-5	0	2	5	.	.
C=CCN(C(=O)Cn1c(C(=O)OC)cc2oc(C)cc21)c1ccccc1	-56	-3	-1	-1	0	82*	3	1
COc1ccc(C(=O)c2no[n+]([O-])c2C(=O)c2ccc(OC)cc2)cc1	-4	0	4	-3	-7	-7	.	.
COc1cc(-c2nnc(SCC(=O)c3ccccc3)o2)cc(OC)c1OC	-3	4	4	0	-3	-2	.	.
CCOP(=O)(c1ccc(N(C)C)cc1)C(O)c1ccccc1 (centres undefined)	0	0	0	1	0	2	.	.
CCOC(=O)C1CCN(S(=O)(=O)c2ccccc2)CC1	-3	-7	-6	4	3	5	.	.
CCOC(=O)C1CCCN(c2c(NCCc3ccc(C)cc3)c(=O)c2=O)C1 (centres undefined)	-2	2	17*	2	-4	9	.	.	Tn6 DDE ctr=3;DDE Tn6 confirm=-10
Fc1ccc(NCc2nnc(SCc3ccccc3)o2)cc1	-5	9	1	4	-5	5	.	.
Cc1ccc(Cn2cc(CN3[C@H](Cc4ccccc4)COc4cc(Br)ccc4S3(=O)=O)nn2)cc1	0	-3	6	-1	-3	-5	.	.
c1nc(NCC2CCCC2)c2cc(-c3ccc4c(c3)OCO4)ccc2n1	-146	-6	-19	-99	-77	-157	.	.
CC(=O)NC(CC(=O)NC1CCCCCC1)c1ccccc1 (centres undefined)	7	-1	-1	4	3	13	.	.
COC(=O)[C@]12C[C@H](CC(=O)NCc3cccc(C(F)(F)F)c3)C(=O)N(CCC3=CCCCC3)C1=C[C@H](C1CCCC1)O[C@@H]2C	1	4	8	0	-2	5	.	.
O=C1C(=Cc2cn(-c3ccccc3)nc2-c2ccc(OCc3ccccc3F)cc2)SC(=S)N1CCS(=O)(=O)O	-16	1	-7	-8	3	26*	7	0
NC(N)=NS(=O)(=O)c1ccc(NC(=S)NC(=O)/C=C/c2cccs2)cc1	-2	7	51*	13*	-2	-1	.	.	Tn6 DDE ctr=-8;DDE Tn6 confirm=-8;PLCgamma1 ctr=-1;PLCbeta3 conf=-2
COc1ccc(-n2c(C)c(C(C)=O)c3cc(O)ccc32)cc1	-3	-6	1	0	-1	-2	.	.
COc1ccc(Cn2cc(COC(=O)NCC(C)C)nn2)cc1	-2	-1	8	-2	-7	-5	.	.
CC(=O)Nc1ccc(S(=O)(=O)NCCSCc2ccc(Cl)cc2Cl)cc1	3	-4	0	3	8	22*	5	1
O=C(CCS(=O)(=O)c1ccccc1)Nc1ccc(F)cc1F	2	0	8	-2	1	-4	.	.
COc1ccc2ccccc2c1C=NNC(=O)c1cc(-c2ccc(C)cc2)n[nH]1	-24	-1	14	-20	-20	-40	.	.
CCOC(=O)COc1ccc2c(c1)c(C(C)=O)c(C)n2-c1ccc(OC)cc1	-13	-8	1	1	7	21*	3	1
